Like-named read-outs stand apart in the source and are kept apart here.
Assays:
U937 cells [1] = experiment: Cell growth assay; format: cell-based, human; conditions: for IC50: Homo sapiens, U-937, read-out: IC50p (50% inhibition of cell proliferation)
Outline: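 U937 cells seeded at 5×10^4 cells/ml in RPMI 1640 with 10% FBS and 2 mM glutamine, then grown with graded test compound levels at 37 °C, 5% CO2. Hemocytometer counts on days 3–5, trypan blue viability. IC50p taken from a day-3 inhibition-versus-concentration plot. Efflux arm: MRP inhibitor at 10 μM added with test compound (145 or 13 μM final), counted day 4, two quadruplicate experiments, paired t-test.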

K562 cells = experiment: Cell growth assay; format: cell-based, human; conditions: for IC50: Homo sapiens, K562, read-out: IC50p (50% inhibition of cell proliferation); for % of inhibition of cell proliferation: 4th day
U937 cells [2] = conditions: cited from earlier work
leucine aminopeptidase = conditions: cited from earlier work

| IC50 (U937 cells [1]) | IC50 (K562 cells) | change of IC50p with time of incubation (K562 cells; K562, 3rd, 4th and 5th days, Fig. 1) | SMILES | % of inhibition of cell proliferation (K562 cells; K562, 580 μM bestatin or 26 μM actinonin + verapamil (30 μM)) | % of inhibition of cell proliferation (U937 cells [1]; U937, 145 μM bestatin or 13 μM actinonin + MK-571 (10 μM), 4th day) | % of inhibition of cell proliferation (K562 cells; K562, 580 μM bestatin or 26 μM actinonin + MK-571 (10 μM)) | % of inhibition of cell proliferation (K562 cells; K562, 580 μM bestatin or 26 μM actinonin + MK-571 (30 μM)) | IC50 (U937 cells [2]; read-out: IC50p, ref 3) | IC50 (U937 cells [2]; read-out: IC50p, ref 6, 12) | IC50 (U937 cells [2]; read-out: IC50p, ref 11) | Ki (leucine aminopeptidase) | antiproliferative effect on U937 cells (U937 cells [1]; U937, 10 μM) |
| --- | --- | --- | --- | --- | --- | --- | --- | --- | --- | --- | --- | --- |
| 11 µM | 19 µM | – | CCCCC[C@H](CC(=O)NO)C(=O)N[C@H](C(=O)N1CCC[C@H]1CO)C(C)C [Actinonin] | 78.0±6.6% | – | – | – | – | – | – | – | – |
| 108 µM | 466 µM | increased significantly | CC(C)C[C@H](NC(=O)[C@@H](O)[C@H](N)Cc1ccccc1)C(=O)O [Bestatin] | – | 87.4±4.1% | 66.0±3.7% | 73.6±3.4% | 58 µM | ~150 µM | 8 µM | 0.02 µM | – |
| – | – | – | COc1ccc(CCN(C)CCCC(C#N)(c2ccc(OC)c(OC)c2)C(C)C)cc1OC (centres unmarked) [Verapamil, verapamil] | – | – | – | – | – | – | – | – | exhibits an antiproliferative effect |

From paper PMC7127609 (Cancer Letters, 2002)
